Here are results for three molecules from ChEMBL document CHEMBL4145662, “Novel Nonsteroidal Progesterone Receptor (PR) Antagonists with a Phenanthridinone Skeleton” (ACS Med Chem Lett, 2018).

The target of one data set is T1, Androgen receptor (Homo sapiens, UniProt P10275).
T1 sequence (P10275 whole entry): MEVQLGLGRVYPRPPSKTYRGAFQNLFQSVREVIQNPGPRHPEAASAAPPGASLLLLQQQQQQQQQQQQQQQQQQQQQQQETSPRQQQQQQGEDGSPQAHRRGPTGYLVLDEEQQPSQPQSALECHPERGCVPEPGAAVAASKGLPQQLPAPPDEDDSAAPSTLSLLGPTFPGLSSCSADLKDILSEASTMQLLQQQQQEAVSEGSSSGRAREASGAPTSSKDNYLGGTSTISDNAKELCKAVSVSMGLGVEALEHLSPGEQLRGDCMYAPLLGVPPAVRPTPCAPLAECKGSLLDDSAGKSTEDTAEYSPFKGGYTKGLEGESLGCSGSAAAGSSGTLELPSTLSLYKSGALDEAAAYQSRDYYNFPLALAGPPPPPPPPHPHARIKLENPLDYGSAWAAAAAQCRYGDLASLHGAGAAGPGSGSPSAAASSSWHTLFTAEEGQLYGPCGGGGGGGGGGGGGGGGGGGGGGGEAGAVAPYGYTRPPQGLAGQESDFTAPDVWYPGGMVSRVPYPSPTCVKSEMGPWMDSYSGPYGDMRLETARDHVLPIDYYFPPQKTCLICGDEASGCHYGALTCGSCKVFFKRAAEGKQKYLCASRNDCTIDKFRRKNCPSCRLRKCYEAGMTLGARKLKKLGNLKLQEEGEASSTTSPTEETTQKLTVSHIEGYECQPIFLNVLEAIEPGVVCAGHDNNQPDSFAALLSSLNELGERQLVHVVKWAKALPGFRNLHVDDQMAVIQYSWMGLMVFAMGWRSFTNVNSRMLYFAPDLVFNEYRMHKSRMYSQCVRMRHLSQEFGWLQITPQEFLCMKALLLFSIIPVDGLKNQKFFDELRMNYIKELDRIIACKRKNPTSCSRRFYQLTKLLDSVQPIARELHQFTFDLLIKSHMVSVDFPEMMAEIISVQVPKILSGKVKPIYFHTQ
The data set can be described thus: Antagonist activity at human CMX-AR expressed in HEK293 cells assessed as reduction in dihydrotestosterone-induced transactivation activity after 24 hrs by luciferase reporter gene assay. Type of data set: cell-based. The procedure, abridged:
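AR antagonism measured by reporter gene assay with dihydrotestosterone (0.3 nM) as agonist.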
Background: Reporter assays use an easily measured gene product as a stand-in for the process of interest.

Data set [1] is described as follows: Apparent permeability across apical to basolateral side in human Caco2 cells at 10 uM. Particulars: caco-2, 10 µM. Type of data set: ADME, cell-based.
Data set [2] addresses T2, Oxysterols receptor LXR-beta (Homo sapiens, UniProt P55055).
T2 sequence (P55055 whole entry): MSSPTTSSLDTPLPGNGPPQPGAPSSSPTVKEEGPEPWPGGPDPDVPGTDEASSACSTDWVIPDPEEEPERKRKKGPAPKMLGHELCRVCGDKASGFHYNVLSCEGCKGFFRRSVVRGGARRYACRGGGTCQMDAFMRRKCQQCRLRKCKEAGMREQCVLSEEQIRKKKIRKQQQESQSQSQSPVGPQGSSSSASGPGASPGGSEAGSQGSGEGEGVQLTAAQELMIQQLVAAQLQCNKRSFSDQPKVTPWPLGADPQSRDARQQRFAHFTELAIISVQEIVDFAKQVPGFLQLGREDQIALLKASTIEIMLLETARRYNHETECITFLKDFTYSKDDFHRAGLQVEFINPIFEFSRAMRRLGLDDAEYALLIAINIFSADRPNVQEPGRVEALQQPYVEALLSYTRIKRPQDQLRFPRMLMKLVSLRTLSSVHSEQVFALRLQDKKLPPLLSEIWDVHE
Description: Antagonist activity at human GAL4N-fused LXRbeta LBD expressed in HEK293 cells assessed as reduction in T0901317-induced transactivation activity after 24 hrs by luciferase reporter gene assay. Type of data set: cell-based.

Data set [3] can be described thus: Stability in human liver microsomes at 0.1 uM by LC-MS/MS analysis. Type of data set: ADME, microsome. In general terms: Microsomes from liver hold many membrane-bound enzymes, among them those of drug oxidation.
Data set [4] has as its target T3, Nuclear receptor ROR-gamma (Homo sapiens, UniProt P51449).
T3 sequence (P51449 whole entry): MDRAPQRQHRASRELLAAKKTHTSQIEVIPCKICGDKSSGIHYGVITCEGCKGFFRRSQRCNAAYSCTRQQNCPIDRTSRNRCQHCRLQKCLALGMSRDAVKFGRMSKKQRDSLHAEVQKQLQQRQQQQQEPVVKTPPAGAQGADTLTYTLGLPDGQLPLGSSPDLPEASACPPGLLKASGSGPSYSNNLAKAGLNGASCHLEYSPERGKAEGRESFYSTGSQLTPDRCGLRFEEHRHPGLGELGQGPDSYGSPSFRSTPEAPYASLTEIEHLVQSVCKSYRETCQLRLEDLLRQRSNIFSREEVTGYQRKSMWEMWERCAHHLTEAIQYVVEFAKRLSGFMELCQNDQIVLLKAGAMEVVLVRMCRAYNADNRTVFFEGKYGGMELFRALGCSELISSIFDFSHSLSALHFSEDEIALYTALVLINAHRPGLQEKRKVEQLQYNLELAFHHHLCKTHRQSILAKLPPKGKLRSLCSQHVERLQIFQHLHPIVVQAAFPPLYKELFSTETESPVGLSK
Description: Antagonist activity at human RORgamma1 expressed in HEK293 cells after 24 hrs by luciferase reporter gene assay. Type of data set: cell-based. In outline: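 Inverse agonism at RORα, RORβ or RORγ measured by reporter gene assay.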

Data set [5] has as its target T4, Oxysterols receptor LXR-beta (Homo sapiens) (UniProt P55055).
T4 sequence (whole entry): T2 sequence (P55055 whole entry)
Description: Antagonist activity at human GAL4N-fused LXRbeta LBD expressed in HEK293 cells assessed as reduction in T0901317-induced transactivation activity at 20 uM after 24 hrs by luciferase reporter gene assay. The data set is classed as cell-based.

Calls of active or inactive are those of the source. The calls are words filed in the database; no cut-off is given here.

With `Cc1cc(C(O)(C(F)(F)F)C(F)(F)F)cc2c1[nH]c(=O)c1ccccc12`, the IC50 (at Androgen receptor; in data set [2]; in data set [4]) was more than 20 µM in each case. Moreover, the Papp entry in data set [1] was “Permeable”. The Stability entry in data set [3] is “Stable”.

In the case of `Cc1cc(C(O)(C(F)(F)F)C(F)(F)F)cc2c1[nH]c(=O)c1cc(F)ccc12`, at Androgen receptor, the concentration for half-maximal inhibition (IC50) is 1.8 µM. Further, the result in data set [5] was inactive.

Turning to `Cc1cc(C(O)(C(F)(F)F)C(F)(F)F)cc2c3ccc(F)cc3c(=O)n(C)c12`, in data set [2], the IC50 is more than 20 µM.

The term IC50 denotes the point on the concentration scale where inhibition reaches its midpoint.
